What was measured:
Type in all cases: functional
Digitaria sanguinalis [1] = experiment: Herbicidal activity against Digitaria sanguinalis (hairy crabgrass) assessed as inhibition in green house at 750 g/ha pre-emergence treatment measured after 15 days; conditions: 360 h
How it was run: (§1)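 Greenhouse pot test. Two replicates per treatment. Control was the same amount of water, N,N-dimethylformamide and Tween 20. Fresh weights were taken 15 days after treatment, and percentage inhibition was calculated relative to controls.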

Echinochloa crus-galli [2] = experiment: Herbicidal activity against Echinochloa crus-galli (barnyard grass) assessed as inhibition in green house at 187.5 g/ha pre-emergence treatment measured after 15 days; conditions: 360 h; how it was run: as §1
Digitaria sanguinalis [3] = experiment: Herbicidal activity against Digitaria sanguinalis (hairy crabgrass) assessed as inhibition in green house at 187.5 g/ha pre-emergence treatment measured after 15 days; conditions: 360 h; how it was run: as §1
[4] = test system: Brassica rapa subsp. oleifera; experiment: Herbicidal activity against Brassica rapa subsp. oleifera assessed as inhibition of root growth at 100 ug/ml at 28 +/- 1 degC measured after 65 hr by root test
How it was run: (§2)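 Rape seeds were presoaked 4 h in distilled water. About 15 seeds were placed per 6-cm Petri plate on filter paper pre-wetted with 2 mL inhibitor solution. Plates germinated in the dark for 65 h at 28 ± 1 °C. Root length of 10 roots per plate was measured and averaged. Result expressed as percentage inhibition.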

Echinochloa crus-galli [5] = experiment: Herbicidal activity against Echinochloa crus-galli (barnyard grass) assessed as inhibition in green house at 750 g/ha pre-emergence treatment measured after 15 days; conditions: 360 h; how it was run: as §1
Digitaria sanguinalis [6] = experiment: Herbicidal activity against Digitaria sanguinalis (hairy crabgrass) assessed as inhibition in green house at 93.75 g/ha pre-emergence treatment measured after 15 days; conditions: 360 h; how it was run: as §1
Digitaria sanguinalis [7] = experiment: Herbicidal activity against Digitaria sanguinalis (hairy crabgrass) assessed as inhibition in green house at 1500 g/ha post-emergence treatment measured after 15 days; conditions: 360 h; how it was run: as §1
[8] = test system: Brassica rapa subsp. oleifera; experiment: Herbicidal activity against Brassica rapa subsp. oleifera assessed as inhibition of root growth at 10 ug/ml at 28 +/- 1 degC measured after 65 hr by root test; how it was run: as §2
Echinochloa crus-galli [9] = experiment: Herbicidal activity against Echinochloa crus-galli (barnyard grass) assessed as inhibition in green house at 1500 g/ha pre-emergence treatment measured after 15 days; conditions: 360 h; how it was run: as §1
Amaranthus retroflexus [10] = experiment: Herbicidal activity against Amaranthus retroflexus assessed as inhibition in green house at 1500 g/ha post-emergence treatment measured after 15 days; conditions: 360 h; how it was run: as §1
[11] = test system: Brassica rapa subsp. oleifera; experiment: Herbicidal activity against Brassica rapa subsp. oleifera assessed as inhibition in green house at 1500 g/ha post-emergence treatment measured after 15 days; conditions: 360 h; how it was run: as §1
Digitaria sanguinalis [12] = experiment: Herbicidal activity against Digitaria sanguinalis (hairy crabgrass) assessed as inhibition in green house at 1500 g/ha pre-emergence treatment measured after 15 days; conditions: 360 h; how it was run: as §1
[13] = test system: Brassica rapa subsp. oleifera; experiment: Herbicidal activity against Brassica rapa subsp. oleifera assessed as inhibition in green house at 1500 g/ha pre-emergence treatment measured after 15 days; conditions: 360 h; how it was run: as §1
Echinochloa crus-galli [14] = experiment: Herbicidal activity against Echinochloa crus-galli (barnyard grass) assessed as inhibition in green house at 93.75 g/ha pre-emergence treatment measured after 15 days; conditions: 360 h; how it was run: as §1
Echinochloa crus-galli [15] = experiment: Herbicidal activity against Echinochloa crus-galli (barnyard grass) assessed as inhibition in green house at 375 g/ha pre-emergence treatment measured after 15 days; conditions: 360 h; how it was run: as §1
Echinochloa crus-galli [16] = experiment: Herbicidal activity against Echinochloa crus-galli (barnyard grass) assessed as inhibition of seedling growth at 10 ug/ml at 28 +/- 1 degC measured after 65 hr by cup test
Amaranthus retroflexus [17] = experiment: Herbicidal activity against Amaranthus retroflexus assessed as inhibition in green house at 1500 g/ha pre-emergence treatment measured after 15 days; conditions: 360 h; how it was run: as §1
Digitaria sanguinalis [18] = experiment: Herbicidal activity against Digitaria sanguinalis (hairy crabgrass) assessed as inhibition in green house at 375 g/ha pre-emergence treatment measured after 15 days; conditions: 360 h; how it was run: as §1
Echinochloa crus-galli [19] = experiment: Herbicidal activity against Echinochloa crus-galli (barnyard grass) assessed as inhibition in green house at 1500 g/ha post-emergence treatment measured after 15 days; conditions: 360 h; how it was run: as §1
Echinochloa crus-galli [20] = experiment: Herbicidal activity against Echinochloa crus-galli (barnyard grass) assessed as inhibition of seedling growth at 100 ug/ml at 28 +/- 1 degC measured after 65 hr by cup test

Row | SMILES | inhibition at 750 g/ha (Digitaria sanguinalis [1]) [%] | inhibition at 187.5 g/ha (Echinochloa crus-galli [2]) [%] | inhibition at 187.5 g/ha (Digitaria sanguinalis [3]) [%] | inhibition at 100 µg/mL [4] [%] | inhibition at 750 g/ha (Echinochloa crus-galli [5]) [%] | inhibition at 93.75 g/ha (Digitaria sanguinalis [6]) [%] | inhibition at 1500 g/ha (Digitaria sanguinalis [7]) [%] | inhibition at 10 µg/mL [8] [%] | inhibition at 1500 g/ha (Echinochloa crus-galli [9]) [%] | inhibition at 1500 g/ha (Amaranthus retroflexus [10]) [%] | inhibition at 1500 g/ha [11] [%] | inhibition at 1500 g/ha (Digitaria sanguinalis [12]) [%] | inhibition at 1500 g/ha [13] [%] | inhibition at 93.75 g/ha (Echinochloa crus-galli [14]) [%] | inhibition at 375 g/ha (Echinochloa crus-galli [15]) [%] | inhibition at 10 µg/mL (Echinochloa crus-galli [16]) [%] | inhibition at 1500 g/ha (Amaranthus retroflexus [17]) [%] | inhibition at 375 g/ha (Digitaria sanguinalis [18]) [%] | inhibition at 1500 g/ha (Echinochloa crus-galli [19]) [%] | inhibition at 100 µg/mL (Echinochloa crus-galli [20]) [%]
1 | CCOc1ccc(/C(O)=C2\C(=O)CN(C(C)C)C2=O)cc1 | 96 | 52 | 84 | 82 | 98 | 22 | 0 | 8 | 100 | 0 | 0 | 98 | 0 | 8 | 94 | 79 | 0 | 94 | 19 | 80
2 | COc1ccc(/C(O)=C2\C(=O)CN(C(C)C)C2=O)c(OC)c1 | 93 | 93 | 68 | 69 | 100 | 0 | – | 27 | – | – | – | – | – | 34 | 100 | 78 | – | 77 | – | 80
3 | COc1ccc(/C(O)=C2\C(=O)CN(C3CC3)C2=O)cc1 | 73 | – | – | 70 | 69 | – | 0 | 35 | 81 | 0 | 0 | 57 | 0 | – | 7 | 62 | 0 | 69 | 0 | 66
4 | CCOc1ccc(/C(O)=C2\C(=O)CN(C3CC3)C2=O)cc1 | 77 | 0 | 18 | 47 | 99 | – | 6 | 0 | 100 | 13 | 0 | 42 | 6 | – | 13 | 78 | 0 | 33 | 0 | 79
5 | CC(C)N1CC(=O)/C(=C(/O)c2cccc(Oc3ccccc3)c2)C1=O | – | – | – | 81 | – | – | 0 | 0 | 0 | 9 | 0 | 0 | 0 | – | – | 57 | 0 | – | 0 | 67
6 | CS(=O)(=O)c1ccc(C(=O)C2C(=O)CCCC2=O)c(Cl)c1 [SULCOTRIONE] | 100 | 93 | 100 | – | 100 | 100 | – | – | – | – | – | – | – | 70 | 100 | – | – | 100 | – | –

Source: ChEMBL document CHEMBL3045615, “Synthesis and herbicidal evaluation of novel 3-[(alpha-hydroxy-substituted)benzylidene]pyrrolidine-2,4-diones” (J Agric Food Chem, 2005)
